The whole screen tested about 360,000 compounds, of which about 3,600 (1%) were called active. What follows is part of a selection rich in actives, with near analogues and random picks from the rest. Values without a mark were called inactive.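 Rule for the calls: active = activation above the mean activation of all test compounds in the run plus 3 SD (cut at about 38% in these data); inactive = the rest.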
target: Trace amine-associated receptor 1 (Homo sapiens) (UniProt Q96RJ0); experiment: human TAAR1 agonists, primary screen, Fluo-8 calcium fluorescence, CHO RD-HGA16 cells (AID 624467); details: CHO RD-HGA16 TAAR1, Fluo-8 calcium fluorescence; at 3 µM; stronger effect = higher value; vehicle wells 0%, saturating PEA agonist 100%
Sequence (Q96RJ0 whole entry, looked up): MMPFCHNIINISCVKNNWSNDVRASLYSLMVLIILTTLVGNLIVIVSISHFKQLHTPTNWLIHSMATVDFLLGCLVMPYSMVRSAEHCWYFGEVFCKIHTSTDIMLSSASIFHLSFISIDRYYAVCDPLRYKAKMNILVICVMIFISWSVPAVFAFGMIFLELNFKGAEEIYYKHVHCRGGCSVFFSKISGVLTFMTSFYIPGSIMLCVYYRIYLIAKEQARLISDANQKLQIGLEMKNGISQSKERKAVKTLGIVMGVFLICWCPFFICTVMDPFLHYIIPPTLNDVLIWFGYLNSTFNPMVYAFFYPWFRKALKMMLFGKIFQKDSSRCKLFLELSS
In short: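 Test system: RD-HGA16 (CHO) cells co-expressing Gα16 and hTAAR1 / Benchmarks: DMSO vehicle as 0%, PEA at EC100 as 100% / Repeats: no replicates (n 1) / Measure: % activation from peak over basal fluorescence ratio, DMSO-to-PEA scaled / Timing: 17-24 h plating, Fluo-8 75 min 37 °C, 30 min RT / Technique: kinetic Fluo-8 calcium fluorescence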

Which activation does the source give for `CCn1cc(CN2CCC(C(=O)Nc3cccc(-c4cccc(Cl)c4)c3)CC2)cn1` here?
Its activation is 16.6%.

How did the activation turn out when `Cc1[nH]c2ccccc2c1CC(=O)Nc1ccc(Nc2cccnc2)c(-c2cccc(Cl)c2)c1` was run?
The activation was 1.11%.

With `CC(C)(C)c1ccc(S(=O)(=O)NCC2CCN(C(=O)C(=O)c3cc4ccccc4o3)CC2)cc1` as the molecule, how does the activation read?
The activation was -0.02%.

How did the activation turn out when `Cc1nn(C)cc1N1C(=O)c2cccc3c(N)ccc(c23)C1=O` was run?
Its activation is 83.9% (active).

Which activation does the source give for `Cn1c(=O)c(=O)n(C)c2cc(S(=O)(=O)NCCN3CCN(c4ccccc4F)CC3)ccc21` here?
Its activation is -1.59%.

`Cc1cccc2cc(CN(Cc3nnnn3Cc3ccccc3)C3CCCC3)c(=O)[nH]c12` was tested. Which activation did it give?
Its activation is 12%.

Which activation does the source give for `Cc1ccc(N2C(=O)C(NC(=O)c3c(F)cccc3F)(C(F)(F)F)C3=C2CC(C)(C)CC3=O)cc1` (configuration not stated) here?
The activation was 0.87%.

How did the activation turn out when `O=C(NN=Cc1ccccc1O)NN=Cc1ccccc1O` was run?
The activation was 43.2% (active).

How did the activation turn out when `CCC(c1nnnn1Cc1ccco1)N(Cc1cc2cc(OC)ccc2[nH]c1=O)C1CCCCC1` (configuration not stated) was run?
The activation was 1.97%.

How did the activation turn out when `O=C(NCCN1CCOCC1)/C(=C/c1ccc(F)cc1)NC(=O)c1ccccc1` was run?
Its activation is -2.27%.

For `Cn1c(=O)c2c(ncn2CCc2ccccc2)n(C)c1=O`, which activation is on record?
The activation was 2.07%.

With `CC(C)(C)CC(=O)Nc1nnc(SCC(=O)NCc2cccs2)s1` as the molecule, how does the activation read?
Its activation is 1.84%.

For `COc1ccccc1Cc1c(-c2ccc(F)cc2)nc2ccc(C)cn12`, which activation is on record?
Its activation is 0.01%.

How did the activation turn out when `Cc1ccc2nc(C)c3c(c2c1)N(c1ccccc1)CC3` was run?
The activation was 1.22%.

How did the activation turn out when `COc1ccc(S(=O)(=O)N2CCN(C(C)C(=O)Nc3ccc(C(C)C)cc3)CC2)cc1` (configuration not stated) was run?
Its activation is 0.11%.

For `COc1ccccc1CNC(=O)c1ccc(CS(=O)(=O)c2ccccc2)o1`, which activation is on record?
Its activation is 11.9%.

`COc1ccc(OC)c(NC(=O)CSc2nc3cccnc3n2C)c1` was tested. Which activation did it give?
The activation was 1.87%.

How did the activation turn out when `COc1ccc(N(C(=O)CNC(=O)c2ccco2)C(C(=O)NCC2CCCO2)c2ccccc2)cc1Cl` (configuration not stated) was run?
Its activation is 14%.

Which activation does the source give for `CCOC(=O)C1CCCN(C(=O)C2CCN(c3nnc(-n4cccc4)s3)CC2)C1` (configuration not stated) here?
The activation was -0.39%.

With `C/C(=N\NC(=O)CNC(=O)C(c1ccccc1)c1ccccc1)c1ccc(C)cc1` as the molecule, how does the activation read?
Its activation is -0.46%.

With `Cc1cccc(C)c1-n1c(C)cc(/C=C2\C(=O)NN(c3ccccc3)C2=O)c1C` as the molecule, how does the activation read?
The activation was 38.3% (active).

For `CCC(C)C(CO)NC(=O)/C=C/[C@H]1O[C@@H](n2cnc3c(NC(=O)c4ccccc4)ncnc32)[C@H](O)[C@@H]1O` (some centres not stated), which activation is on record?
Its activation is 2.69%.

`COc1ccc2c(c1)C(=O)CC(c1ccccc1)O2` (configuration not stated) was tested. Which activation did it give?
The activation was 5.95%.

How did the activation turn out when `COc1ccc(Cl)cc1C(=O)NNC(=S)NC(=O)/C=C/c1ccco1` was run?
The activation was 55.3% (active).

For `O=S(=O)(NCCc1ccccc1)c1ccccc1`, which activation is on record?
Its activation is 15.9%.

`O=S(=O)(c1cccs1)N1CCCc2nc(-c3ccc(Br)cc3)ccc21` was tested. Which activation did it give?
The activation was 1.37%.

Which activation does the source give for `CC(C)CNc1cccc2c1S(=O)(=O)N[C@H](CC(C)C)CO2` here?
Its activation is -0.51%.

With `COc1ccccc1N1CCN(C(=O)c2cc(=O)c3cc(C)cc(C)c3o2)CC1` as the molecule, how does the activation read?
The activation was 0.2%.

Which activation does the source give for `O=C(NN=Cc1ccco1)C(=O)Nc1ccc(Cl)c([N+](=O)[O-])c1` here?
The activation was 1.63%.

Which activation does the source give for `CCCCNc1cccc2c1S(=O)(=O)N[C@@H](C)CO2` here?
The activation was -1.01%.

`O=C(NCCc1ccccc1)C(=O)NCC1OCCN1S(=O)(=O)c1cccs1` (configuration not stated) was tested. Which activation did it give?
Its activation is 56.5% (active).

How did the activation turn out when `CC(=O)NC(=S)NNC(=O)c1ccc(Br)cc1` was run?
Its activation is 6.34%.

`CCC(C)NC(=O)c1ccc(NC(=O)CC2SC(N3CCCCC3)=NC2=O)cc1` (configuration not stated) was tested. Which activation did it give?
The activation was 1.77%.

How did the activation turn out when `COc1ccccc1C(=O)N1O[C@]23C=C[C@]14C[C@@H](O)CC[C@]4(C)C2CC[C@]1(C)[C@@H]([C@H](C)/C=C/[C@H](C)C(C)C)CC[C@H]13` (some centres not stated) was run?
Its activation is -1.12%.

Which activation does the source give for `CN(C(=O)COC(=O)c1ccc(Br)o1)c1c(N)n(Cc2ccccc2)c(=O)[nH]c1=O` here?
Its activation is 0.16%.

With `O=C(COC(=O)CCc1c[nH]c2ccccc12)Nc1cccc(Cl)c1` as the molecule, how does the activation read?
Its activation is 3.56%.

How did the activation turn out when `NC[C@H](Cc1ccccc1)NCCc1cc(C(F)(F)F)cc(C(F)(F)F)c1` was run?
The activation was 47.6% (active).

Which activation does the source give for `O=S(=O)(Cc1ccc(Cl)cc1Cl)c1ccc(Cl)cc1` here?
Its activation is 6.28%.

With `CCN(CC)c1ccc2oc(=O)c(C)nc2c1` as the molecule, how does the activation read?
Its activation is 81% (active).

`CCC(C(=O)Nc1ccc(C(C)C)cc1)c1ccccc1` (configuration not stated) was tested. Which activation did it give?
The activation was 95.2% (active).

With `O=S1(=O)c2c(cccc2N2CCCCC2)O[C@H](COCc2ccccc2)CN1C1CC1` as the molecule, how does the activation read?
Its activation is -0.15%.

For `Cc1ccccc1NC(=S)NC(=O)Cc1ccc(Cl)cc1`, which activation is on record?
The activation was 82.3% (active).

Which activation does the source give for `COC(=O)C1=C(C)N(Cc2ccccc2C(F)(F)F)C(=NCC2CC2)NC1c1cccc(Cl)c1` (configuration not stated) here?
Its activation is 26.6%.

With `S=C(NN=C1CCN(Cc2ccccc2)CC1)NC1CCCCC1` as the molecule, how does the activation read?
The activation was 1.76%.

For `Clc1ccccc1Nc1nc(NCc2cccs2)nc2ccsc12`, which activation is on record?
The activation was 7.75%.

With `CCOC(=O)c1cnc(SC)nc1Sc1ccc(Cl)cc1Cl` as the molecule, how does the activation read?
The activation was 9.74%.

Which activation does the source give for `CN(C)C(=O)N1CCN(C(=O)[C@@H](Cc2ccccc2)NC(=O)[C@H]2O[C@@H](n3ccc(N)nc3=O)[C@H](O)[C@@H]2O)CC1` here?
The activation was 1.21%.

With `CC(C)Nc1nnc(SCC(=O)c2c[nH]c3ccccc23)s1` as the molecule, how does the activation read?
The activation was 1.89%.

Which activation does the source give for `CCCCOc1ccc(CON(C(C)=O)C(C)=O)cc1Cl` here?
The activation was -2.24%.

How did the activation turn out when `Cc1ccc(Cl)c(OCC(=O)N2CCc3ccccc3C2)c1` was run?
Its activation is 0.5%.

`O=C(COC(=O)c1cc(-c2cccs2)nn1-c1ccccc1)Nc1cc([N+](=O)[O-])ccc1Cl` was tested. Which activation did it give?
The activation was 7.58%.

How did the activation turn out when `O=C(Nc1ccc(Cl)cc1)N1CCc2[nH]c3ccccc3c2C1` was run?
The activation was 50.1% (active).

Which activation does the source give for `COc1ccc2c(c1)OC(O)(C(F)(F)C(F)F)CC2=O` (configuration not stated) here?
Its activation is 56.3% (active).

With `C[N+](C)(C)CCNC(=O)c1c[nH]c2ccccc12` as the molecule, how does the activation read?
Its activation is 3.46%.

Which activation does the source give for `O=C(CN(c1cccc(Cl)c1)S(=O)(=O)c1ccccc1)NN=C1CCCC1` here?
Its activation is -0.99%.

`O=S(=O)(NCCc1ccccn1)c1cc(Cl)cc(Cl)c1O` was tested. Which activation did it give?
The activation was 3.97%.

How did the activation turn out when `Cn1cnnc1SCc1nnc(-c2ccccc2Br)o1` was run?
The activation was 11.2%.

— PubChem BioAssay AID624467 (The Scripps Research Institute Molecular Screening Center, 2012)
